The values below come from ChEMBL document CHEMBL4219238, “Design, synthesis, molecular modelling and in vitro cytotoxicity analysis of novel carbamate derivatives as inhibitors of Monoacylglycerol lipase” (Bioorg Med Chem, 2018).

Assay [1] has as its system B16-F10. Briefly: Induction of apoptosis in mouse B16F10 cells assessed as early apoptotic cells at 10 uM after 48 hrs by Annexin V-FITC/propidium iodide staining based flow cytometry (reference value: 1.75%). The assay is classed as functional.
For assay [2], the target named is T1, Monoglyceride lipase (Mus musculus, UniProt O35678).
T1 sequence (O35678 whole entry): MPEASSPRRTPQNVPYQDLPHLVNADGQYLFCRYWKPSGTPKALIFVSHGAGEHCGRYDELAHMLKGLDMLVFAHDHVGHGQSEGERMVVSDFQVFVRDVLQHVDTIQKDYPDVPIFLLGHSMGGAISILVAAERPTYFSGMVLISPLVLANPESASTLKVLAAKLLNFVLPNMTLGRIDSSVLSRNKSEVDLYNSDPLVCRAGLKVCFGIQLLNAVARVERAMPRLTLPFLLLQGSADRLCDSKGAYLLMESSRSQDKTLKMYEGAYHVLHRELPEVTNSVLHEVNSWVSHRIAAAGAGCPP
The assay can be described thus: Inhibition of MAGL in mouse B16-F10 cells using 7-HRA as substrate preincubated for 60 mins followed by substrate addition measured every 2.5 mins for 2 hrs by fluorescence assay. In kind it is cell-based.

Assay [3] addresses T2, Fatty-acid amide hydrolase 1 (Homo sapiens) (UniProt O00519).
T2 sequence (whole entry): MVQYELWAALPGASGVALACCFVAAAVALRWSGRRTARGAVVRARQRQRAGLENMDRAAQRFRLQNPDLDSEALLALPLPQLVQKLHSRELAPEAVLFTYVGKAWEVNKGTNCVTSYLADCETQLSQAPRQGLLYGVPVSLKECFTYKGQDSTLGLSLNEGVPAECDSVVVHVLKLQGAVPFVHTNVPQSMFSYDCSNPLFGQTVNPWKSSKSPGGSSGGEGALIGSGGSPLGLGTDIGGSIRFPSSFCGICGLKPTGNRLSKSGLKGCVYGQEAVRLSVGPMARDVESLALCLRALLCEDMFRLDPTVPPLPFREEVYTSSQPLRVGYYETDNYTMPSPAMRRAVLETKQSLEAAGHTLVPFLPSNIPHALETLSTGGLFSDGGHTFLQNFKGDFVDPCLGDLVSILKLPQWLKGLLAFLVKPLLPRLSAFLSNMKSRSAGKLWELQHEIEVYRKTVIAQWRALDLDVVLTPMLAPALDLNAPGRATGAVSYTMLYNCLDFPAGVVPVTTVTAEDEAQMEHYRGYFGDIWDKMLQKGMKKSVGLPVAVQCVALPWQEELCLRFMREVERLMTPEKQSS
The assay can be described thus: Inhibition of human FAAH at 10 uM using AAMCA as substrate preincubated for 1 hr followed by substrate addition measured after 30 mins by fluorescence assay relative to control. The gist of the method: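 Recombinant human FAAH (C-terminal His-tagged, Sf21), 1 U/well, in 50 mM Tris-HCl, 1 mM EDTA, pH 9, preincubated 1 h at room temperature with 10 μM compound (final). AAMCA added to 20 μM final; fluorescence (ex 360/em 460 nm) read every 3 min for 30 min. Rate by linear regression, no-enzyme background subtracted, normalised to no-inhibitor control.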

The target in assay [4] is T3, Monoglyceride lipase (Homo sapiens) (UniProt Q99685).
T3 sequence (whole entry): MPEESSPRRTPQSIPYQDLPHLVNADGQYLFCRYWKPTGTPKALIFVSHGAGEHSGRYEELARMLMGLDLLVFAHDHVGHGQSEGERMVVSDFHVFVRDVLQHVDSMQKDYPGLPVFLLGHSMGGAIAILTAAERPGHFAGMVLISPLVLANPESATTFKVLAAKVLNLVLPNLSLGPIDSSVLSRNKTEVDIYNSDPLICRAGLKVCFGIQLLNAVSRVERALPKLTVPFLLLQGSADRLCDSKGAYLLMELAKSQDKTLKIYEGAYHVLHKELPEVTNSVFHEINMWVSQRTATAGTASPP
The assay can be described thus: Inhibition of recombinant human MAGL assessed as residual activity at 10 uM using 7-HRA as substrate preincubated for 60 mins followed by substrate addition by fluorescence assay relative to control. The method in brief: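 Recombinant human MAGL (C-terminal His-tagged, E. coli), 25 ng/well, in 50 mM Tris-HCl pH 7.4, 1 mM EDTA, 10% DMSO final. Preincubated with inhibitor or DMSO 60 min at room temperature, then 5 μM 7-HRA (final) added. Resorufin fluorescence (ex 571/em 588 nm) converted via calibration curve. Rates from linear regression, no-enzyme background subtracted, normalised to no-inhibitor control. IC50 taken at 30 min by variable-slope sigmoid fit.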

Assay [5] has as its system B16-F10. Briefly: Induction of apoptosis in mouse B16F10 cells assessed as necrotic cells at 10 uM after 48 hrs by Annexin V-FITC/propidium iodide staining based flow cytometry (reference value: 2.62%). In kind it is functional.
Assay [6] deals with B16-F10. Briefly: Induction of apoptosis in mouse B16F10 cells assessed as live cells at 10 uM after 48 hrs by Annexin V-FITC/propidium iodide staining based flow cytometry (reference value: 88.04%). The assay is classed as functional.
For assay [7], the target named is T4, Monoglyceride lipase (Homo sapiens, UniProt Q99685).
T4 sequence (Q99685 whole entry): T3 sequence (whole entry)
The assay can be described thus: Inhibition of recombinant human MAGL using 7-HRA as substrate preincubated for 60 mins followed by substrate addition by fluorescence assay.

Assay [8] concerns the target T5, Monoglyceride lipase (Mus musculus) (UniProt O35678).
T5 sequence (whole entry): T1 sequence (O35678 whole entry)
Briefly: Inhibition of MAGL in mouse B16-F10 intact cells at 10 uM using 7-HRA as substrate preincubated for 6 hrs followed by substrate addition by fluorescence assay. In kind it is cell-based. The method in brief: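 Intact B16-F10 cells cultured 6 h with compound or DMSO, homogenised 30 min at 4 °C in lysis buffer and spun 1,500 × g 5 min. 1 μg lysate assayed with 10 μM 7-HRA (ex 571/em 588 nm); 5-min values reported; mean ± SEM, n = 3.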

Assay [9] deals with B16-F10. Briefly: Antiproliferative activity against mouse B16F10 cells at 10 uM after 48 hrs by Cyto Tracker red dye based flow cytometry. The assay is classed as functional, cell-based. The method in brief: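 B16-F10 cells (Iscove's medium, 10% heat-inactivated FBS, 37 °C, 5% CO2) exposed to compound or DMSO for 48 h, stained with CytoTrack Red 628/643 and analysed by flow cytometry. Proliferation index (average number of cells that an initial cell became) expressed as fold change over DMSO control; n = 3; one-way ANOVA with Tukey post-test.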

Assay [10] deals with B16-F10. Briefly: Induction of apoptosis in mouse B16F10 cells assessed as late apoptotic cells at 10 uM after 48 hrs by Annexin V-FITC/propidium iodide staining based flow cytometry (reference value: 7.39%). The assay is classed as functional.
Assay [11] concerns the target T3, Monoglyceride lipase (Homo sapiens). Briefly: Inhibition of MAGL in human MCF7 cells at 10 uM using 7-HRA as substrate preincubated for 6 hrs followed by substrate addition by fluorescence assay. In kind it is cell-based. The gist of the method:
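MCF7 cells cultured 6 h with 10 μM compound or DMSO, then lysed; MAGL activity measured on total cell lysate using the 7-HRA fluorogenic assay.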

Assay [12] deals with MCF7. The assay can be described thus: Induction of apoptosis in human MCF7 cells at 10 uM after 48 hrs by Annexin V-FITC/propidium iodide staining based flow cytometry. In kind it is functional, cell-based. The gist of the method:
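HEK293T (DMEM with 10% FBS) or MCF7 (DMEM/Ham's F-12 1:1, 10% FBS) cells treated 48 h with 10 μM compound or DMSO. Staining with Alexa Fluor 488 annexin V plus 5 μg/ml PI in HEPES/NaCl/CaCl2 binding buffer; 10,000 cells per sample read by flow cytometry; n = 3, mean ± S.E.M.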

In assay [13] the test system is MCF7. Briefly: Induction of apoptosis in human MCF7 cells at 10 nM after 48 hrs by Annexin V-FITC/propidium iodide staining based flow cytometry. The assay is classed as functional, cell-based.
Assay [14] deals with MCF7. The assay can be described thus: Induction of apoptosis in human MCF7 cells at 20 uM after 48 hrs by Annexin V-FITC/propidium iodide staining based flow cytometry. In kind it is functional, cell-based. The method in brief: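 MCF7 cells grown in 50% DMEM high glucose / 50% Ham's F-12 with 10% heat-inactivated FBS at 37 °C, 5% CO2, then exposed 48 h to compound or DMSO vehicle. Cells stained with annexin V plus 5 µg/ml PI in HEPES/NaCl/CaCl2 binding buffer. Flow cytometry on 10,000 cells per sample. Apoptotic = AnnV+/PI− plus AnnV+/PI+. n=3, mean ± S.E.M.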

Assay [15] addresses T1, Monoglyceride lipase. The assay can be described thus: […] of MAGL in mouse B16-F10 cells using 7-HRA as substrate preincubated for 60 mins followed by substrate addition measured every 2.5 mins for 2 hrs by fluorescence assay. The assay is classed as cell-based.

Active and inactive are the calls of the source. The calls are words filed in the database; no cut-off is given here.

For the molecule `O=C(Nc1cccc(-c2ccc(C(F)(F)F)cc2)c1)OCc1ccccc1`, the Activity came out at 9.89% in [1]; 82% in [4]; 2.96% in [5]; 64.51% in assay [6]; 22.65% in assay [10]. In addition, the IC50 in assay [2] (read-out: IC50) turned out to be 9.41 µM; in [7] (read-out: IC50), 4.5 µM. Further, in assay [3], the inhibition was 15%. Besides, the inhibition result in assay [8] and in assay [11] was “Active” in each case. The outcome in [9] was Active.

As to `O=C(Nc1cccc(-c2ccccc2)c1)OCCc1ccccc1`, the IC50 in assay [2] (read-out: IC50) was determined as 17.1 µM. Also, the result in assay [9] was inactive.

Take `O=C(Nc1cccc(-c2ccccc2)c1)OC1CCCCC1`: the Activity in [1] is 1.43%; in assay [4], 66%; in [5] it was 5.48%; in assay [6], 79.55%; in assay [10], 13.54%. Moreover, the IC50 in assay [2] (read-out: IC50) came to 19.8 µM; in assay [7] (read-out: IC50) it was 9.1 µM. The result in [9] was inactive.

For `CCCCCCCC/C=C\CCCCCCCC(=O)NCC`, the result in [12] was inactive. The molecule also gave an inhibition in [3] of 99%.

On to `O=C(Nc1cccc(-c2ccc(F)cc2)c1)OCc1ccccc1`, for which, in [2] (read-out: IC50), the IC50 is 15.6 µM. For the same molecule, the outcome in assay [9] was inactive.

As for `COc1ccc(-c2ccc(-c3cn(C(=O)N4CCCCC4c4ccccc4)nn3)cc2)cc1` (configuration not stated), the result in assay [13] was inactive.

For the molecule `O=C(Nc1cccc(-c2ccc(C(F)(F)F)cc2)c1)OCC1CCCCC1`, the IC50 in assay [2] (read-out: IC50) amounted to 17.4 µM. In addition, in [9], the outcome was inactive.

Consider `O=C(Nc1cccc(-c2ccc(F)cc2)c1)OCC1CCCCC1`, for which the half-inhibitory concentration (IC50) in assay [2] (read-out: IC50) worked out at 26.7 µM. Moreover, the result in [9] was inactive.

In the case of `O=C(Oc1ccc([N+](=O)[O-])cc1)N1CCC(C(O)(c2ccc3c(c2)OCO3)c2ccc3c(c2)OCO3)CC1`, in assay [14], the outcome was Active.

As for `O=C(Nc1cccc(-c2ccccc2)c1)OCc1ccco1`, the IC50 result in assay [2] (b16-f10) and in [7] was “Nd(Insoluble)” throughout.

As to `O=C(Nc1cccc(-c2ccccc2)c1)OCc1ccccc1`, the IC50 in [2] (read-out: IC50) stood at 16.5 µM; in [7] (read-out: IC50), 11.1 µM. The outcome in [9] was inactive.

As to `O=C(Nc1cccc(-c2ccccc2)c1)Nc1cccc(-c2ccccc2)c1`, the EC50 in [15] was determined as 5.76 µM.
